A short description of experiment [1]: inhibitors of TNFa-induced NFkB p65 translocation, primary screen, imaging, HUVEC, MLSMR starter and 10KST1 sets (AID 438).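 For inhibition: signal is the nuclear over cytoplasmic p65 intensity ratio per well.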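 Note: compound added about 3h40 before a 20 min TNFalpha stimulation.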 To be noted: HUVEC TNFa-induced p65 nuclear translocation; cell count: measured here: nuclei count (cytotoxicity indicator), at 2.08 µM; inhibition: at 2 µM, stronger effect = higher value, 0% TNFa-plus-vehicle, 100% no-TNFa wells.
Experiment [2] can be described thus: endothelial E-selectin expression blockers – imaging, HUVEC, immunofluorescence, MLSMR starter and 10KST1 sets, primary screen (AID 487;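 active = visually confirmed hit in the image check and inhibition above 20%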;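 for inhibition: signal is fraction of cell area covered by stained E-selectin grains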;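 for nuclei count: 100% = median nuclei count of all wells on the same plate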). The settings on record: HUVEC TNFalpha-induced E-selectin immunofluorescence imaging, at 2 µM; inhibition: stronger effect = higher value; nuclei count: measured here: cell number, toxicity.
Experiment [3] can be described thus: Primary imaging screen for DUSP6 inhibitors that restore phospho-Erk in transfected HeLa cells, chemical complementation (AID 609;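 active = compounds giving at least 50% inhibition in the cell-based MKP-3 phosphatase rescue imaging test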;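 for inhibition: phospho-Erk level distribution per well compared with pooled transfected vehicle control wells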). To be noted: HeLa MKP-3 transfected, phospho-Erk imaging KS statistic, at 10 µM, cells stimulated with TPA for 15 min.
Experiment [4] has as its target Dual specificity protein phosphatase 6 (Homo sapiens) (UniProt Q16828). The experiment is described as above. To be noted: HeLa MKP-3 transfected, phospho-Erk imaging KS statistic; at 10 µM; stronger effect = higher value; cells stimulated with TPA for 15 min.
The target of experiment [5] is Voltage-gated potassium channel subunit beta-2 (Rattus norvegicus) (UniProt P62483). The experiment can be described thus: inhibitors of rat Kvbeta2 reductase activity – biochemical, NADPH fluorescence, primary screen (AID 622;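 active = fluorescence slope higher than the sample average by over 3 SD, cut at about -0.22 in these data, passing the limit was not always enough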;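 note: slope of raw intensity against log time taken from 70 to 1610 s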). To be noted: recombinant KvBeta, 4-cyanobenzaldehyde reduction, at 10 µM, stronger effect = higher value.
Chain of Voltage-gated potassium channel subunit beta-2 (Rattus norvegicus) (P62483 whole entry, looked up): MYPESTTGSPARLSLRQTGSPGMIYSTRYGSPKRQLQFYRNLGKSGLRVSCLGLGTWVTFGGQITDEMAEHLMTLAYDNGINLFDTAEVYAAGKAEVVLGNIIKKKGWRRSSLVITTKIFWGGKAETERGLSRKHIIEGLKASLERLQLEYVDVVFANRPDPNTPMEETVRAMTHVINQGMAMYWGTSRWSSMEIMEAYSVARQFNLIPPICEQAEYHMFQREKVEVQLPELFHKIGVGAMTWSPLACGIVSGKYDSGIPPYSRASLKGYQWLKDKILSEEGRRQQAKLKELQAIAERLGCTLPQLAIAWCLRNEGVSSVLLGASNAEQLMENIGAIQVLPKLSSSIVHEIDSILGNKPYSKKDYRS
Experiment [6] has the same target. The experiment can be described thus: enhancers of rat Kvbeta2 NADPH turnover – biochemical, NADPH fluorescence, primary screen (AID 623;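 active = NADPH fluorescence slope more negative than the mean of all samples by about 3 SD, 99.7% confidence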;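 note: fluorescence intensity change per second fitted from 20 to 320 s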). The settings on record: Recombinant KvBeta, NADPH fluorescence decrease slope, 10 min; at 10 µM; stronger effect = lower value.
Experiment [7] addresses Alpha-2C adrenergic receptor (Homo sapiens) (UniProt P18825). The experiment is described as follows: compounds altering alpha2C-coupled GIRK flux – cell-based, HEK293 alpha2C/GIRK1/2, thallium flux, primary screen (AID 624;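 active = fluorescence slope after compound addition differing from the mean of all screened samples at 99.7% confidence, in either direction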;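 note: slope of fluorescence ratio to pre-addition baseline per second over 15 to 24 s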). To be noted: thallium flux BTC fluorescence, at 10 µM, actives lie on both sides.
Experiment [8] is described as follows: inhibitors of larval lipid processing in zebrafish, primary screen, whole organism, PED6 fluorescence, gall bladder and intestine (AID 686;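 active = a full or partial loss of lipid-probe fluorescence in the fish gall bladder, intestine or both, judged by eye; inactive = no fluorescence loss, or compound toxic to the fish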;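 note: larvae 5 to 7 days old with five fish per well; signal comes from phospholipase A2 cleavage of quenched PED6 carried via bile; overnight exposure to compound and PED6 before scoring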). The settings on record: Zebrafish larvae PED6 lipid processing, fluorescence scoring; screened at 20 µM (by protocol). The gist of the method:
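Doses: 20 µM single dose. Test system: live zebrafish larvae aged 5-7 days, whole organism. Quantity: five larvae per well. Measured by: By-eye fluorescence microscopy. Reagent: ingested quenched lipid PED6 at 100 nM. Read-out: visual per-well fluorescence inhibition score. Times: overnight exposure of larvae to compound plus PED6.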

The nature of experiment [9]: loss of swimming-algae plug formation – whole organism, Chlamydomonas reinhardtii, WT vs cilia-less mutant, absorbance, 96-well, primary screen (AID 463189;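 active = inhibition at or above 50% relative to wild type and mutant plate controls; inactive = inhibition below 50%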;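 note: 0% = wild type cc124 cells in DMSO and 100% = ciliumless bld1 mutant cells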). To be noted: Chlamydomonas reinhardtii gravitaxis, OD600 absorbance, 2 days; at 10 µM; stronger effect = higher value.
The mark [10] stands for this setting: measured here: cell density z-score.
Setting [11] is: measured here: nuclear c-Myc green intensity z-score.
Setting [12] is: measured here: nuclear pErk red intensity z-score, stronger effect = higher value.

Calls of active or inactive are those of the source.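 Rule for the calls, unless noted: active = inhibition above 20% together with a positive visual image hit; inconclusive = visual image hit but inhibition not above 20%; inactive = no visual image hit.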

The values that follow come from PubChem BioAssay.

Chain of Dual specificity protein phosphatase 6 (Homo sapiens) (Q16828 whole entry, looked up): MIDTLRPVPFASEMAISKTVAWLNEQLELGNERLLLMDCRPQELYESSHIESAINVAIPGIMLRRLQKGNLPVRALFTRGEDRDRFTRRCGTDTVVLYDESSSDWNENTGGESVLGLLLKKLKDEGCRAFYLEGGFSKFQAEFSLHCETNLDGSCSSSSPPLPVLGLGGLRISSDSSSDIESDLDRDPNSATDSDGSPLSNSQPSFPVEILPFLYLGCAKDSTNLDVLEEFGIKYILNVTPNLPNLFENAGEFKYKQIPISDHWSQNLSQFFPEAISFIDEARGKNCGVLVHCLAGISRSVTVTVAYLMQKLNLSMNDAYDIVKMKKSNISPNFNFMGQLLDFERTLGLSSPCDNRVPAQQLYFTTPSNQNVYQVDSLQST
Chain of Alpha-2C adrenergic receptor (Homo sapiens) (P18825 whole entry, looked up): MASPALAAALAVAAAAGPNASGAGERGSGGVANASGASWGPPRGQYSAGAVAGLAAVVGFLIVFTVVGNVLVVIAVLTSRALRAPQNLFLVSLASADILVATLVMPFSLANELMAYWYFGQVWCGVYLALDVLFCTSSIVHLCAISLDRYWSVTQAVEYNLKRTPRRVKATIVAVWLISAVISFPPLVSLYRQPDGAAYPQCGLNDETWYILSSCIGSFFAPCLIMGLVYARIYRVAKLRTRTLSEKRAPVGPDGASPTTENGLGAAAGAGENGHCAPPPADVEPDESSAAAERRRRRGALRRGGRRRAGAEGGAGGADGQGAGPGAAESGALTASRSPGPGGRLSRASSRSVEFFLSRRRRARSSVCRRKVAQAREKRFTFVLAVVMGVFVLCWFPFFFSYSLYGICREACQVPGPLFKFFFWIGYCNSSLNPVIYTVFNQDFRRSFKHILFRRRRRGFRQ

As to `CCOC(=O)c1c(C(C#N)C#N)cc(C)nc1C`, the cell count in experiment [1] was found to be 521. Further, the inhibition in experiment [1] was -5.3% (inactive); in experiment [2] it was -83.6% (inactive); in [4], -2.07% (inactive); in experiment [9], 9.41% (inactive). In [2], this compound came in with a nuclei count of 129%. Also, the z-score was 0.584 in [3] (setting [10]), -0.43 in [3] (setting [11]) and 0.768 in experiment [3] (setting [12]). Besides, the fluorescence slope in experiment [5] is -0.509 (inactive). Also, in experiment [6], the NADPH fluorescence slope is -8e-05 (inactive). For the same compound, in [7], the slope was 0.00491 (inactive). The compound was called inactive in [8].
`O=C(Cc1cscn1)c1ccc(O)cc1O`: the cell count in experiment [1] came out at 564. Further, the inhibition is -6% (inactive) in experiment [1], -143% (inactive) in experiment [2], 11.9% (inactive) in experiment [4] and 8.71% (inactive) in experiment [9]. This compound came in with a nuclei count in experiment [2] of 147%. Also, the z-score in [3] (setting [10]) is 1.34; in experiment [3] (setting [11]), -0.975; in [3] (setting [12]) it was -0.882. For the same compound, in experiment [5], the fluorescence slope is -0.544 (inactive). For the same compound, the NADPH fluorescence slope in experiment [6] is -5.6e-05 (inactive). Also, the slope in [7] was 0.00473 (inactive). The outcome in experiment [8] was inactive.
Take `C=CCOc1nc2c(c(=O)n(C)c(=O)n2C)n1Cc1ccc(Cl)cc1Cl`: the cell count in [1] turned out to be 555. Besides, the inhibition in experiment [1] is 1.8% (inactive); in experiment [2], -31.1% (inactive); in experiment [4], -6.48% (inactive); in [9] it was 4.68% (inactive). In experiment [2], this compound returned a nuclei count of 103%. Besides, the results for the z-score in experiment [3] (setting [10]), in experiment [3] (setting [11]) and in [3] (setting [12]) were -0.56, -0.295 and 0.979, respectively. Also, the fluorescence slope in experiment [5] was -0.591 (inactive). In addition, in experiment [6], the NADPH fluorescence slope was -4.9e-05 (inactive). In addition, the slope in experiment [7] was 0.00522 (inactive). Also, in experiment [8], the compound was called inactive.
As to `CC(C)Oc1ccc(/C(O)=C2/C(=O)C(=O)N(CCN(C)C)C2c2ccco2)cc1` (stereo unspecified), the cell count in experiment [1] turned out to be 481. For the same compound, the inhibition in experiment [1] was -1% (inactive); in experiment [2], -6.9% (inactive); in experiment [4] it was -1.12% (inactive); in experiment [9] it was 6.02% (inactive). The compound further had a nuclei count in experiment [2] of 112%. The results for the z-score in experiment [3] (setting [10]), in [3] (setting [11]) and in experiment [3] (setting [12]) were -0.569, -0.19 and -0.239, respectively. The fluorescence slope in experiment [5] was -0.324 (inactive). The NADPH fluorescence slope in experiment [6] was 1.4e-05 (inactive). Moreover, the slope in experiment [7] is 0.00581 (inactive). Besides, the call in [8] was inactive.
As to `Cc1cc(C(F)(F)F)nn1CC(=O)NCC1CCCO1` (stereo unspecified), in [1], the cell count stood at 516. The inhibition in experiment [1] was -3.1% (inactive); in experiment [2] it was -24% (inactive); in [4], -3.98% (inactive); in experiment [9], 12.4% (inactive). The compound also showed a nuclei count in [2] of 137%. The z-score in experiment [3] (setting [10]) was -0.885; in experiment [3] (setting [11]) it was 0.653; in experiment [3] (setting [12]) it was 1.12. Also, the fluorescence slope in [5] was -0.484 (inactive). Further, the NADPH fluorescence slope in experiment [6] was -0.000135 (inactive). Besides, the slope in [7] was 0.00552 (inactive). The result in experiment [8] was inactive.
With `O=C(O)CCCC(=O)Nc1ccn(-c2ccccc2)n1`, the cell count in experiment [1] amounted to 639. In addition, the inhibition in [1] was 3.1% (inactive); in [2], -63.9% (inactive); in experiment [4], 20.3% (inactive); in experiment [9], 11.2% (inactive). This compound displayed a nuclei count in experiment [2] of 142%. Further, the figures for the z-score in experiment [3] (setting [10]), in experiment [3] (setting [11]) and in experiment [3] (setting [12]) were 2.2, -2.05 and 0.525, respectively. Besides, the fluorescence slope in experiment [5] is -0.486 (inactive). Besides, the NADPH fluorescence slope in [6] was -2.7e-05 (inactive). In experiment [7], the slope is 0.00622 (inactive). Also, the compound was called inactive in [8].
`CN(C)C=C1C(=O)c2ccccc2C1=O`: the cell count in experiment [1] came to 574. Besides, the inhibition in experiment [1] was -5.6% (inactive); in experiment [2], -153% (inactive); in [4] it was 11.9% (inactive); in experiment [9], 60.8% (active). This compound returned a nuclei count in experiment [2] of 132%. Also, the z-score in experiment [3] (setting [10]) is -0.195; in [3] (setting [11]), -0.125; in experiment [3] (setting [12]), -0.0657. The fluorescence slope in experiment [5] was -0.423 (inactive). Further, in experiment [6], the NADPH fluorescence slope is -4.2e-05 (inactive). For the same compound, in [7], the slope is 0.00438 (inactive). Moreover, the compound was called inactive in experiment [8].
On to `O=C(CCC1CCCC1)N1CCC(N2CCN(c3ccccc3)CC2)CC1`, for which the cell count in [1] came to 411. Further, the inhibition in [1] is -9.4% (inactive); in experiment [2] it was -188% (inactive); in experiment [4], 9.39% (inactive); in experiment [9] it was 62.1% (active). In addition, in [2], the nuclei count is 140%. Besides, the z-score in experiment [3] (setting [10]) was 0.947; in experiment [3] (setting [11]) it was 0.889; in [3] (setting [12]), -0.837. Also, the fluorescence slope in experiment [5] was -0.446 (inactive). Further, in [6], the NADPH fluorescence slope was 4.6e-06 (inactive). In experiment [7], the slope is 0.00549 (inactive). Besides, the compound was called inactive in [8].
As to `CCOc1ccc(C2/C(=C(/O)c3ccc(F)cc3)C(=O)C(=O)N2CCCN(C)C)cc1` (stereo unspecified), the cell count in [1] was found to be 564. Also, the inhibition in experiment [1] was -4.5% (inactive); in [2], -17% (inactive); in experiment [4], -1.12% (inactive); in [9], -0.349% (inactive). In experiment [2], the nuclei count stood at 186%. For the same compound, the z-score was -0.359 in experiment [3] (setting [10]), 0.0868 in experiment [3] (setting [11]) and -0.309 in experiment [3] (setting [12]). Also, in experiment [5], the fluorescence slope is -0.388 (inactive). In addition, the NADPH fluorescence slope in experiment [6] was -3e-05 (inactive). Also, the slope in experiment [7] was 0.00504 (inactive). For the same compound, in experiment [8], the call was inactive.
As for `COc1ccc(C2C(C#N)=C(SC)NC3=C2C(=O)CC(C)(C)C3)cc1` (stereo unspecified), the cell count in [1] stood at 369. The inhibition in [1] is -8.9% (inactive); in experiment [2], -30.1% (inactive); in [4] it was -12.6% (inactive); in experiment [9], 27.3% (inactive). In addition, the nuclei count in experiment [2] was 156%. Further, the results for the z-score in experiment [3] (setting [10]), in experiment [3] (setting [11]) and in [3] (setting [12]) were 1.03, -0.788 and 1.1, respectively. Moreover, the fluorescence slope in experiment [5] was -0.411 (inactive). Moreover, in experiment [6], the NADPH fluorescence slope was -9.7e-05 (inactive). Besides, the slope in [7] is 0.00455 (inactive). The outcome in [8] was inactive.
As for `COc1cc(C(=O)Nc2nccs2)cc(OC)c1OC`, in experiment [1], the cell count was found to be 542. In addition, the inhibition in experiment [1] is -19.4% (inactive); in experiment [2], 53.4% (inactive); in [4], -13.3% (inactive); in experiment [9], -0.002% (inactive). This compound also yielded a nuclei count in [2] of 163%. Moreover, the z-score in experiment [3] (setting [10]) was 1.12; in experiment [3] (setting [11]) it was -0.213; in experiment [3] (setting [12]), 0.494. In addition, in experiment [5], the fluorescence slope was -0.409 (inactive). Also, the NADPH fluorescence slope in experiment [6] was -6e-05 (inactive). In addition, the slope in experiment [7] is 0.00501 (inactive). Also, in experiment [8], the compound was classed as inactive.
Consider `CC(C)C1Cc2c(sc3c2c(=O)n(Cc2ccccc2)c2nncn32)CO1` (stereo unspecified), for which the cell count in experiment [1] came to 557. The inhibition in experiment [1] is -4.6% (inactive); in experiment [2] it was -2.8% (inactive); in [4], 9.61% (inactive); in experiment [9] it was 8.24% (inactive). In experiment [2], this compound gave a nuclei count of 115%. Also, the z-score in experiment [3] (setting [10]) is 1.56; in experiment [3] (setting [11]) it was 0.421; in [3] (setting [12]) it was -0.614. Moreover, in experiment [5], the fluorescence slope was -0.481 (inactive). The NADPH fluorescence slope in experiment [6] was -0.000346 (inactive). In addition, the slope in [7] is 0.00509 (inactive). Besides, in experiment [8], the compound was classed as inactive.
